Reference: the RNAGym collection of RNA variant scans (doi:10.1038/s41586-018-0170-7)

B1: tRNA (parent)
chain: GUUCCGUUGGCGUAAUGGUAACGCGUCUCCCUCCUAAGGAGAAGACUGCGGGUUCGAGUCCCGUACGGAACG

Variants of: B1
Test: yeast fitness, log relative to wild type (ln ratio); higher = fitter; tRNA-Arg(CCU), competitive growth, 37 C, 1 M NaCl
Outline: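 For each genotype, fitness is defined as the natural log of its generation number over the wild type's. The tRNA-Arg(CCU) variant library was on a HIS3 centromeric plasmid in BY4742 with the chromosomal gene removed, and pools were first grown 4 generations in SC-HIS at 30 °C and then ~6.5 generations (~26.5 h) in SC-HIS 1M NaCl at 37 °C. Generations were calculated from OD-scaled log2 output/input frequency, weighted by inverse variance across replicates, using counts from 125 bp paired-end Illumina sequencing.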

Variant	yeast fitness (ln)
GUUCCGUUGGCGUAAUGGUAACGCGUCUCCCUCCUAAGGAGACGAUUGCGGGUUCGAGUCCCGUAAGGGUUG	-0.341
AUUCCGUUGGCGUAAUGGUAACGCGUUUCCCUCCUAAGGAGAAGAUUGCGGGUUCGAGUCCCGUAUGGAGUG	-0.223
GCUCCGUUGGCGUAAUGGUAACGCGUCUCCCUCCUAAGGAGACGACUGCGGGUUCGAGUCCCGUAAGGGUUG	-0.368
GGUCCGUUGGCGUAAUGGUAACGCGUCUCCCUCCUAAGGAGACGAUUGCGGGUUCGAGUCCCGUAUGGGUCG	-0.172
GGUCCGUUGGCGUAAUGGUAACGCGUCUCCCUCCUAAGGAGAAGAUUGCGGGUUCGAGUCCCGUACGGGAUG	-0.0879
ACUCCGUUGGCGUAAUGGUAACGCGUCUCCCUCCUAAGGAGACGAUUGCGGGUUCGAGUCCCGUAUGGGUCG	-0.195
GCUCCAUUGGCGUAAUGGUAACGCGUCUCCCUCCUAAGGAGACGAUUGCGGGUUCGAGUCCCGUAUGGGAUG	-0.332
GUUCCAUUGGCGUAAUGGUAACGCGUUUCCCUCCUAAGGAGACGACUGCGGGUUCGAGUCCCGUAUGGGUCG	-0.452
GGUCCUUUGGCGUAAUGGUAACGCGUUUCCCUCCUAAGGAGACGAUUGCGGGUUCGAGUCCCGUAUGGAGUG	-0.315
GGUCCUUUGGCGUAAUGGUAACGCGUCUCCCUCCUAAGGAGAAGAUUGCGGGUUCGAGUCCCGUACGGGAUG	-0.129
GCUCCUUUGGCGUAAUGGUAACGCGUUUCCCUCCUAAGGAGAAGACUGCGGGUUCGAGUCCCGUACGGAAUG	-0.147
AUUCCGUUGGCGUAAUGGUAACGCGUCUCCCUCCUAAGGAGAAGACUGCGGGUUCGAGUCCCGUAUGGGAUG	-0.515
AUUCCUUUGGCGUAAUGGUAACGCGUUUCCCUCCUAAGGAGAAGACUGCGGGUUCGAGUCCCGUAAGGAAUG	-0.0761
AGUCCGUUGGCGUAAUGGUAACGCGUCUCCCUCCUAAGGAGAAGAUUGCGGGUUCGAGUCCCGUACGGAGCG	-0.103
GUUCCGUUGGCGUAAUGGUAACGCGUUUCCCUCCUAAGGAGACGACUGCGGGUUCGAGUCCCGUAUGGGACG	-0.384
AUUCCUUUGGCGUAAUGGUAACGCGUUUCCCUCCUAAGGAGAAGACUGCGGGUUCGAGUCCCGUAUGGAGUG	-0.38
ACUCCGUUGGCGUAAUGGUAACGCGUUUCCCUCCUAAGGAGAAGAUUGCGGGUUCGAGUCCCGUAUGGAUCG	-0.0209
GUUCCAUUGGCGUAAUGGUAACGCGUCUCCCUCCUAAGGAGAAGAUUGCGGGUUCGAGUCCCGUAUGGGGUG	-0.581
GUUCCAUUGGCGUAAUGGUAACGCGUCUCCCUCCUAAGGAGACGAUUGCGGGUUCGAGUCCCGUACGGAACG	-0.143

Variant	yeast fitness (ln)
GCUCCUUUGGCGUAAUGGUAACGCGUCUCCCUCCUAAGGAGAAGACUGCGGGUUCGAGUCCCGUAUGGAGCG	-0.0259
GUUCCGUUGGCGUAAUGGUAACGCGUCUCCCUCCUAAGGAGACGACUGCGGGUUCGAGUCCCGUAUGGAAUG	-0.206
GGUCCUUUGGCGUAAUGGUAACGCGUCUCCCUCCUAAGGAGACGAUUGCGGGUUCGAGUCCCGUAUGGGGUG	-0.348
GUUCCGUUGGCGUAAUGGUAACGCGUUUCCCUCCUAAGGAGAAGACUGCGGGUUCGAGUCCCGUACGGAUUG	-0.149
GUUCCUUUGGCGUAAUGGUAACGCGUCUCCCUCCUAAGGAGACGAUUGCGGGUUCGAGUCCCGUAUGGAUUG	-0.359
AUUCCGUUGGCGUAAUGGUAACGCGUCUCCCUCCUAAGGAGACGACUGCGGGUUCGAGUCCCGUAUGGAUUG	-0.25
GCUCCAUUGGCGUAAUGGUAACGCGUUUCCCUCCUAAGGAGAAGAUUGCGGGUUCGAGUCCCGUAUGGGGCG	-0.0335
ACUCCGUUGGCGUAAUGGUAACGCGUCUCCCUCCUAAGGAGACGACUGCGGGUUCGAGUCCCGUACGGAGCG	-0.0553
GGUCCUUUGGCGUAAUGGUAACGCGUUUCCCUCCUAAGGAGACGACUGCGGGUUCGAGUCCCGUACGGAGCG	-0.232
GGUCCGUUGGCGUAAUGGUAACGCGUUUCCCUCCUAAGGAGAAGACUGCGGGUUCGAGUCCCGUACGGGUUG	-0.518
GUUCCAUUGGCGUAAUGGUAACGCGUUUCCCUCCUAAGGAGAAGAUUGCGGGUUCGAGUCCCGUAAGGGGUG	-0.221
AGUCCUUUGGCGUAAUGGUAACGCGUCUCCCUCCUAAGGAGACGAUUGCGGGUUCGAGUCCCGUACGGGGUG	-0.345
GUUCCAUUGGCGUAAUGGUAACGCGUCUCCCUCCUAAGGAGAAGACUGCGGGUUCGAGUCCCGUACGGGGUG	-0.263
GUUCCGUUGGCGUAAUGGUAACGCGUUUCCCUCCUAAGGAGAAGACUGCGGGUUCGAGUCCCGUAAGGGGUG	-0.191
GGUCCGUUGGCGUAAUGGUAACGCGUCUCCCUCCUAAGGAGAAGACUGCGGGUUCGAGUCCCGUACGGAAUG	-0.0549
AGUCCUUUGGCGUAAUGGUAACGCGUUUCCCUCCUAAGGAGACGAUUGCGGGUUCGAGUCCCGUACGGAACG	-0.363
AUUCCGUUGGCGUAAUGGUAACGCGUCUCCCUCCUAAGGAGACGACUGCGGGUUCGAGUCCCGUACGGAGCG	-0.159
GGUCCGUUGGCGUAAUGGUAACGCGUUUCCCUCCUAAGGAGACGACUGCGGGUUCGAGUCCCGUACGGAGUG	-0.151
